Results reported in publication PMC3683554 (Nature structural & molecular biology, 2013).

How the values were obtained:
[1] = tested on: bak−/− mouse liver mitochondria; assay: MOMP assay with cBAK mutants or SAHBq–cBAK traps and NC BID ± ABT-737; assay type: biochemical; conditions: 1 h incubation
cBAK = assay: Calpain protease sensitivity assay of cBAK; assay type: biochemical, human; conditions: 50 mM HEPES pH 7.5, 10 mM DTT, 1 µM m-calpain, 0.5 mM CaCl2, 1% CHAPS, 24°C
[2] = tested on: bid−/− bim−/− mouse liver mitochondria (BAK); assay: MOMP assay, cyt c release from bid−/− bim−/− mouse liver mitochondria; assay type: biochemical; conditions: for BAK-mediated MOMP (cyt c release), bid−/− bim−/− mitochondria: 1 h incubation, peptides up to 50 μM
In short: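 Enriched mitochondrial fractions purified from bid−/− bim−/− mouse liver, run in parallel with bak−/− mouse liver mitochondria. Mitochondria incubated 1 h with unstapled or hydrocarbon-stapled BH3 peptides; MOMP read as cytochrome c release.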

[3] = target: calpain-proteolyzed cBAK (residues 15–186) (human) (UniProt Q16611); assay: AUC

Molecule	Calpain sensitivity of cBAK with peptide, in CHAPS (cBAK)	BAK-mediated MOMP (cyt c release), bid−/− bim−/− mitochondria [2]	also measured
CN(C)CC[C@H](CSc1ccccc1)Nc1ccc(S(=O)(=O)NC(=O)c2ccc(N3CCN(Cc4ccccc4-c4ccc(Cl)cc4)CC3)cc2)cc1[N+](=O)[O-] [ABT-737]	–	–	Effect of ABT-737 on MOMP activity of BH2-tethered SAHBq–cBAK traps [1]: failed to enhance; Effect of ABT-737 on MOMP activity of untethered cBAK mutants [1]: augmented
CC[C@H](C)[C@H](NC(=O)[C@H](CO)NC(=O)[C@H](CCCNC(=N)N)NC(=O)[C@H](CC(=O)O)NC(=O)[C@H](CCSC)NC(=O)[C@H](CO)NC(=O)[C@H](CC(=O)O)NC(=O)CNC(=O)[C@@H](NC(=O)[C@H](CCC(N)=O)NC(=O)[C@H](C)NC(=O)[C@H](CC(C)C)NC(=O)[C@H](Cc1c[nH]cn1)NC(=O)[C@H](CCCNC(=N)N)NC(=O)[C@H](C)NC(=O)[C@@H](NC(=O)[C@H](CC(N)=O)NC(=O)[C@H](CCCNC(=N)N)NC(=O)[C@@H](NC(=O)[C@@H](NC(=O)[C@H](CC(=O)O)NC(=O)[C@H](CCC(=O)O)NC(C)=O)[C@@H](C)CC)[C@@H](C)CC)[C@@H](C)CC)C(C)C)C(N)=O [BH3a]	susceptible to proteolysis by calpain	–	–
AEIIVECATQLRRVGDKLNFRI [NOXA/BIDf]	enhanced protease sensitivity	weakly active	–
BID SAHBa (stapled BID BH3 peptide) (from UniProt P55957 80-101)	–	–	fold enhancement of BAK binding over the unstapled counterpart (BH3a) [3]: 10 fold; stoichiometry N [3]: 1
LWAAQRIGRELRRMGDEMVDSI [BAD/BIDa]	enhanced protease sensitivity	weakly active	–
LWAAQRYGRELRXMSDXFVDSF (sidechain bridge or staple) [BAD SAHB]	–	unable to robustly activate BAK	–
NLWAAQRYGRELRRMSDKFVDSFKK [BADa]	unable to activate cBAK	largely inactive	–
PAELEVECATQLRRFGDKLNFRQKLL [NOXAa]	unable to activate cBAK	largely inactive	–
QPSPARAPAELEVECATQLRXFGDXLNFRQ (sidechain bridge or staple) [NOXA SAHB]	–	unable to robustly activate BAK	BAK-mediated MOMP at the highest concentration tested ([2]; highest concentration tested): weak BAK-mediated MOMP
